The source made the active and inactive calls.
Tests used:
Mus musculus [1] = assay: Anticonvulsant activity in ip dosed albino CF1 mouse assessed as protection against maximal electroshock-induced seizures in presence of 50 miliamperes of electric current; format: functional
In short: (§1)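 Adult male albino CF-1 (Carworth Farms No. 1) mice dosed ip under NINDS ASP; MES test. Compounds with sufficient activity got a dose-response curve (4–6 doses, n = 8 per dose) at the time of peak effect (h, bracketed).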

Mus musculus [2] = assay: Anticonvulsant activity in ip dosed albino CF1 mouse assessed as time of peak effect by maximal electroshock seizures test in presence of 50 miliamperes of electric current; format: functional; in short: as §1
[3] = Neurotoxicity in ip dosed albino CF1 mouse assessed as minimal motor coordination impairment by rotarod test; format: toxicity, organism-based; conditions: in vivo
Rattus norvegicus [4] = assay: Anticonvulsant activity in po dosed albino Sprague-Dawley rat assessed as protection against maximal electroshock-induced seizures in presence of 150 miliamperes of electric current; format: functional
In short: (§2)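 Adult male albino Sprague-Dawley rats dosed orally under NINDS ASP; MES test. ED50 in mg/kg, with time of testing noted in hours in brackets.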

Rattus norvegicus [5] = assay: Anticonvulsant activity in po dosed albino Sprague-Dawley rat assessed as time of peak effect by maximal electroshock seizures test in presence of 150 miliamperes of electric current; format: functional; in short: as §2
[6] = Neurotoxicity in po dosed albino Sprague-Dawley rat; format: toxicity, organism-based; conditions: in vivo
In short: (§3)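 Adult male albino Sprague-Dawley rats given compound orally under NINDS ASP. Behavioral toxicity was scored by the positional sense test or the gait and stance test. TD50 in mg/kg, with time in hours bracketed.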

Rattus norvegicus [7] = assay: Behavioral toxicity in po dosed albino Sprague-Dawley rat assessed as time of peak effect; format: organism-based; conditions: in vivo; in short: as §3
Mus musculus [8] = assay: Neurotoxicity in ip dosed albino CF1 mouse assessed as time of peak effect by rotarod test; format: toxicity, organism-based; conditions: in vivo
Mus musculus [9] = assay: Anticonvulsant activity in ip dosed albino CF1 mouse assessed as protection against subcutaneous metrazol-induced seizures; format: functional, organism-based
In short: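 Male albino CF-1 mice dosed ip under NINDS ASP; subcutaneous pentylenetetrazol (Metrazol) seizure threshold test.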

Mus musculus [10] = organism: Mus musculus; assay: Protective index, ratio of TD50 for albino CF1 mouse by rotarod test to ED50 for albino CF1 mouse by maximal electroshock seizures test; format: functional
In short: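 Mouse protective index calculated as rotorod TD50 divided by MES ED50, both from ip dosing of male CF-1 mice at the NINDS ASP.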

Rattus norvegicus [11] = organism: Rattus norvegicus; assay: Protective index, ratio of TD50 for albino Sprague-Dawley rat to ED50 for albino Sprague-Dawley rat by maximal electroshock seizures test; format: functional
In short: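 Rat protective index calculated as behavioral toxicity TD50 divided by MES ED50, both after oral dosing of male Sprague-Dawley rats at the NINDS ASP.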

Mus musculus [12] = assay: Anticonvulsant activity in ip dosed NMRI mouse assessed as protection against maximal electroshock-induced seizures after 30 mins in presence of 50 miliamperes of electric current; format: functional; conditions: 0.5 h

CC(C)[C@@H](N)CNCc1ccccc1
ED50 (Mus musculus [1]): 30 mg/kg
Time (Mus musculus [2]): 0.5 h
TD50 [3]: 100 mg/kg
ED50 (Rattus norvegicus [4]): > 30 mg/kg
Time (Rattus norvegicus [5]): 0.25 h
TD50 [6]: > 30 mg/kg
Time (Rattus norvegicus [7]): 0.25 h
Time (Mus musculus [8]): 0.5 h
Activity (Mus musculus [9]): inactive

CC(C)[C@@H](N)C(=O)NCCc1ccccc1F
ED50 (Mus musculus [1]): 27 mg/kg
Time (Mus musculus [2]): 0.25 h
TD50 [3]: 79 mg/kg
PI (Mus musculus [10]): 2.9
Time (Rattus norvegicus [5]): 4 h
TD50 [6]: 500 mg/kg
PI (Rattus norvegicus [11]): >25
Time (Mus musculus [8]): 0.25 h

CC(C)[C@@H](N)C(=O)NCCCCc1ccccc1
ED50 (Mus musculus [1]): 11 mg/kg
Time (Mus musculus [2]): 0.25 h
TD50 [3]: 38 mg/kg
PI (Mus musculus [10]): 3.5
ED50 (Rattus norvegicus [4]): > 30 mg/kg
Time (Rattus norvegicus [5]): 0.25 h
TD50 [6]: > 30 mg/kg
Time (Rattus norvegicus [7]): 0.25 h
Time (Mus musculus [8]): 0.25 h
Activity (Mus musculus [9]): inactive

CC(C)[C@@H](N)C(=O)NCc1ccccc1OC(F)(F)F
ED50 (Mus musculus [1]): 9.2 mg/kg
Time (Mus musculus [2]): 0.25 h
TD50 [3]: 51 mg/kg
PI (Mus musculus [10]): 5.5
ED50 (Rattus norvegicus [4]): 33 mg/kg
Time (Rattus norvegicus [5]): 0.5 h
TD50 [6]: > 500 mg/kg
PI (Rattus norvegicus [11]): >15
Time (Mus musculus [8]): 0.25 h
Activity (Mus musculus [9]): inactive

CCCC(CCC)C(=O)[O-].[Na+] [VALPROATE SODIUM]
ED50 (Mus musculus [1]): 270 mg/kg
Time (Mus musculus [2]): 0.5 h
Time (Rattus norvegicus [5]): 0.5 h
Time (Rattus norvegicus [7]): 0.5 h
Time (Mus musculus [8]): 0.25 h

CC(C)[C@@H](N)C(=S)NCc1ccccc1
ED50 (Mus musculus [1]): 30 mg/kg
Time (Mus musculus [2]): 0.5 h
TD50 [3]: 30 mg/kg
ED50 (Rattus norvegicus [4]): < 30 mg/kg
Time (Rattus norvegicus [5]): 0.5 h
TD50 [6]: > 30 mg/kg
Time (Rattus norvegicus [7]): 0.25 h
Time (Mus musculus [8]): 0.5 h
Activity (Mus musculus [9]): inactive

CN[C@@H](C(=O)NCc1ccccc1)C(C)C
ED50 (Mus musculus [12]): 25 mg/kg

CC[C@@H](O)C(=O)NCc1ccccc1
ED50 (Mus musculus [1]): 100 mg/kg
Time (Mus musculus [2]): 0.5 h
TD50 [3]: 100 mg/kg
ED50 (Rattus norvegicus [4]): > 30 mg/kg
Time (Rattus norvegicus [5]): 0.25 h
TD50 [6]: > 30 mg/kg
Time (Rattus norvegicus [7]): 0.25 h
Time (Mus musculus [8]): 0.5 h
Activity (Mus musculus [9]): inactive

CC(C)[C@@H](N)C(=O)OCc1ccccc1
ED50 (Mus musculus [1]): > 300 mg/kg
Time (Mus musculus [2]): 0.5 h
TD50 [3]: > 300 mg/kg
ED50 (Rattus norvegicus [4]): > 30 mg/kg
Time (Rattus norvegicus [5]): 0.25 h
TD50 [6]: > 30 mg/kg
Time (Rattus norvegicus [7]): 0.25 h
Time (Mus musculus [8]): 0.5 h
Activity (Mus musculus [9]): inactive

CC(=O)NC(C(=O)NCc1ccccc1)c1ccccc1 (racemic)
ED50 (Mus musculus [1]): 20 mg/kg

O=C1NC(=O)C(c2ccccc2)(c2ccccc2)N1 [PHENYTOIN]
Time (Mus musculus [2]): 2 h
ED50 (Rattus norvegicus [4]): 30 mg/kg
Time (Rattus norvegicus [5]): 4 h
TD50 [6]: > 3000 mg/kg
Time (Mus musculus [8]): 0.25 h

CC(C)[C@@H](N)C(=O)Nc1ccccc1
ED50 (Mus musculus [1]): 30 mg/kg
Time (Mus musculus [2]): 0.5 h
TD50 [3]: > 30 mg/kg
Time (Mus musculus [8]): 0.5 h
Activity (Mus musculus [9]): inactive

COC[C@@H](NC(C)=O)C(=O)NCc1ccccc1 [LACOSAMIDE]
Time (Mus musculus [2]): 0.5 h
PI (Mus musculus [10]): 6
Time (Rattus norvegicus [5]): 2 h
TD50 [6]: > 500 mg/kg
Time (Mus musculus [8]): 0.25 h

CC(C)[C@@H](N)C(=O)NCCCc1ccccc1
ED50 (Mus musculus [1]): 16 mg/kg
Time (Mus musculus [2]): 0.25 h
TD50 [3]: 43 mg/kg
PI (Mus musculus [10]): 2.7
ED50 (Rattus norvegicus [4]): < 30 mg/kg
Time (Rattus norvegicus [5]): 0.25 h
TD50 [6]: > 30 mg/kg
Time (Rattus norvegicus [7]): 0.25 h
Time (Mus musculus [8]): 0.25 h
Activity (Mus musculus [9]): inactive

CC(C)[C@@H](N)C(=O)NCC1CCCCC1
ED50 (Mus musculus [1]): 30 mg/kg
Time (Mus musculus [2]): 0.5 h
TD50 [3]: 100 mg/kg
ED50 (Rattus norvegicus [4]): 15 mg/kg
Time (Rattus norvegicus [5]): 0.25 h
TD50 [6]: > 30 mg/kg
Time (Rattus norvegicus [7]): 0.25 h
Time (Mus musculus [8]): 0.5 h
Activity (Mus musculus [9]): inactive

CC(C)[C@@H](N)C(=O)NCCc1ccc(F)cc1
ED50 (Mus musculus [1]): 10 mg/kg
TD50 [3]: 30 mg/kg

CC(C)[C@@H](N)C(=O)NCCc1ccccc1
ED50 (Mus musculus [1]): 10 mg/kg
Time (Mus musculus [2]): 0.25 h
TD50 [3]: 50 mg/kg
PI (Mus musculus [10]): 5
ED50 (Rattus norvegicus [4]): < 30 mg/kg
Time (Rattus norvegicus [5]): 0.25 h
TD50 [6]: > 30 mg/kg
Time (Rattus norvegicus [7]): 0.24 h
Time (Mus musculus [8]): 0.25 h
Activity (Mus musculus [9]): inactive

CC(C)[C@@H](N)C(=O)CCc1ccccc1.Cl
ED50 (Mus musculus [1]): 30 mg/kg
TD50 [3]: 100 mg/kg
Activity (Mus musculus [9]): inactive

CCCC(=O)NCc1ccccc1
TD50 [3]: 100 mg/kg
TD50 [6]: > 30 mg/kg
Time (Mus musculus [8]): 0.5 h

CC[C@H](C)C(=O)NCc1ccccc1
ED50 (Mus musculus [1]): 100 mg/kg
Time (Mus musculus [2]): 0.5 h
TD50 [3]: 300 mg/kg
ED50 (Rattus norvegicus [4]): > 30 mg/kg
Time (Rattus norvegicus [5]): 0.25 h
TD50 [6]: > 30 mg/kg
Time (Rattus norvegicus [7]): 0.25 h
Time (Mus musculus [8]): 0.5 h

CC(C)[C@@H](N)C(=O)NCCc1cccc(F)c1
ED50 (Mus musculus [1]): 20 mg/kg
Time (Mus musculus [2]): 0.25 h
TD50 [3]: 67 mg/kg
PI (Mus musculus [10]): 3.4
ED50 (Rattus norvegicus [4]): 38 mg/kg
Time (Rattus norvegicus [5]): 0.5 h
TD50 [6]: > 500 mg/kg
Time (Mus musculus [8]): 0.25 h

CCC(C)C(=O)NCc1ccccc1 (racemic)
ED50 (Mus musculus [1]): 56 mg/kg
Time (Mus musculus [2]): 0.25 h
TD50 [3]: 165 mg/kg
PI (Mus musculus [10]): 2.9
ED50 (Rattus norvegicus [4]): 51 mg/kg
Time (Rattus norvegicus [5]): 0.5 h
TD50 [6]: > 500 mg/kg
PI (Rattus norvegicus [11]): >9.8
Time (Mus musculus [8]): 0.25 h
Activity (Mus musculus [9]): inactive

CC(C)[C@H](C(=O)NCc1ccccc1)N(C)C
ED50 (Mus musculus [1]): 30 mg/kg
Time (Mus musculus [2]): 0.5 h
TD50 [3]: 100 mg/kg
Time (Mus musculus [8]): 0.5 h
Activity (Mus musculus [9]): inactive

CCC1(c2ccccc2)C(=O)NC(=O)NC1=O [PHENOBARBITAL]
ED50 (Mus musculus [1]): 22 mg/kg
Time (Mus musculus [2]): 1 h
PI (Mus musculus [10]): 3
ED50 (Rattus norvegicus [4]): 9.1 mg/kg
Time (Rattus norvegicus [5]): 5 h
PI (Rattus norvegicus [11]): >100
Time (Rattus norvegicus [7]): 0.5 h
Time (Mus musculus [8]): 0.5 h

CC(C)[C@@H](N)C(=O)NCc1cccc(OC(F)(F)F)c1
ED50 (Mus musculus [1]): 7.1 mg/kg
Time (Mus musculus [2]): 0.25 h
TD50 [3]: 30 mg/kg
PI (Mus musculus [10]): 4.2
ED50 (Rattus norvegicus [4]): 10 mg/kg
Time (Rattus norvegicus [5]): 1 h
TD50 [6]: 43 mg/kg
PI (Rattus norvegicus [11]): 4.3
Time (Rattus norvegicus [7]): 1 h
Time (Mus musculus [8]): 0.25 h
Activity (Mus musculus [9]): inactive

From ChEMBL document CHEMBL1833821, “Defining the structural parameters that confer anticonvulsant activity by the site-by-site modification of (R)-N'-benzyl 2-amino-3-methylbutanamide” (J Med Chem, 2011)
